Measured values gathered from unrelated publications.
Aldo-keto reductase family 1 member B1: Aldo-keto reductase family 1 member B1 (Bos taurus, UniProt P16116)
HTR2C: 5-hydroxytryptamine receptor 2C (HTR2C, Homo sapiens, UniProt P28335)
FLT3: Receptor-type tyrosine-protein kinase FLT3 (FLT3, Homo sapiens, UniProt P36888)
MMP3: Stromelysin-1 (MMP3, Homo sapiens, UniProt P08254)
CAMK2A: Calcium/calmodulin-dependent protein kinase type II subunit alpha (CAMK2A, Homo sapiens, UniProt Q9UQM7)
TYRO3: Tyrosine-protein kinase receptor TYRO3 (TYRO3, Homo sapiens, UniProt Q06418)
FAAH: Fatty-acid amide hydrolase 1 (FAAH, Homo sapiens, UniProt O00519)
EAPA: Endothiapepsin (EAPA, Cryphonectria parasitica, UniProt P11838)
AURKC: Aurora kinase C (AURKC, Homo sapiens, UniProt Q9UQB9)
DHFR: Dihydrofolate reductase (DHFR, Homo sapiens, UniProt P00374)

C/C(=N/N=c1/scc(-c2ccc(Cl)cc2)n1-c1ccccc1)c1ccc2c(c1)OCCO2 — IC50 (Aldo-keto reductase family 1 member B1; enzyme activity; inhibitor; absorbance): 14.5 µM
CN1CCN(c2ccc(Nc3ncc4cc(C#N)c(=O)n(C5CCCC5)c4n3)cc2)CC1 — IC50 (Testis-specific serine/threonine-protein kinase 1 (TSSK1B, Homo sapiens, UniProt Q9BXA7); enzyme activity; inhibitor): 0.116 µM
COc1cccc(-n2c(-c3ccc([N+](=O)[O-])cc3)cs/c2=N/N=C\c2c[nH]c3ccccc23)c1 — IC50 (Aldo-keto reductase family 1 member B1; enzyme activity; inhibitor; absorbance): 4.21 µM
C[C@@H]1Cc2ccccc2N1C(=O)NCCCCN(C)[C@@H]1Cc2cccc3[nH]c(=O)n(c23)C1 — IC50 (HTR2C; ligand displacement; radioligand): > 10 µM
O=C(Nc1cccnc1)N1CCC(Cc2cccc(Oc3ccc(C(F)(F)F)cn3)c2)CC1 — IC50 (Monoglyceride lipase (MGLL, Homo sapiens, UniProt Q99685); enzyme activity; inhibitor; absorbance): > 10 µM
CC[C@H](C)[C@H](NC(C)=O)C(=O)N[C@@H](CCC(=O)O)C(=O)N[C@H](C(=O)N[C@H](C=O)CC(=O)O)[C@@H](C)O — IC50 (Caspase-4 (CASP4, Homo sapiens, UniProt P49662); enzyme activity; inhibitor): 0.784 µM
CONc1ccnc(Nc2cccc(-c3cccnc3)c2)n1 — IC50 (FLT3; enzyme activity; inhibitor): > 34 µM
O=C(Nc1ccccc1C=NNS(=O)(=O)c1ccc2ccccc2c1)c1ccc([N+](=O)[O-])cc1 — IC50 (UDP-N-acetylmuramate--L-alanine ligase (murC, Escherichia coli K-12, UniProt P17952); enzyme activity; inhibitor; absorbance): 27 µM
CCNc1ccnc(Nc2cccc(-c3cccnc3)c2)n1 — IC50 (FLT3; enzyme activity; inhibitor): 0.0475 µM
COc1ccc(S(=O)(=O)N2Cc3cc(O)c(O)cc3CC2C(=O)NO)cc1 (stereo not drawn) — IC50 (MMP3; enzyme activity; inhibitor): 10 µM
C[C@H]1OC(=O)/C=C/C(=O)[C@@H](OC(=O)CCC(=O)O)CCCCCCCC[C@H]1O — IC50 (MMP3; enzyme activity; inhibitor): 10 µM
CC(C)(C)n1nc(-c2cnc3cc(OC4CC4)ccc3c2)c(C(N)=O)c1N — IC50 (CAMK2A; cell-free assay; inhibitor): > 10 µM
Fc1ccc(C2CCN(c3nc(-c4ccccn4)nc4ccccc34)C2)cc1 (stereo not drawn) — IC50 (Sterol 14-alpha demethylase (CYP51, Trypanosoma cruzi, UniProt Q7Z1V1); enzyme activity; inhibitor; fluorescence): > 100 µM
CC(=N/N=c1\scc(-c2ccc(Cl)cc2)n1-c1c(C)cccc1C)C12CC3CC(CC(C3)C1)C2 — IC50 (Aldo-keto reductase family 1 member B1; enzyme activity; inhibitor; absorbance): 3.51 µM
CNC(=O)c1cc2c(Oc3ccc(NC(=O)C4(C(=O)Nc5ccc(F)cc5)CC4)cc3)ccnc2cc1OC — IC50 (TYRO3; enzyme activity; inhibitor; radiometric): 0.013 µM
CC(=N/N=c1\scc(-c2ccc(Cl)cc2)n1Cc1ccccc1)C12CC3CC(CC(C3)C1)C2 — IC50 (Aldo-keto reductase family 1 member B1; enzyme activity; inhibitor; absorbance): 2.18 µM
O=C(Oc1nsnc1N1CCCCC1)N1CCCC1 — IC50 (FAAH; enzyme activity; inhibitor; cell membranes): 0.813 µM
NNC(COCc1ccccc1)c1nnnn1CCc1ccc(O)cc1 (stereo not drawn) — IC50 (EAPA; enzyme activity; inhibitor; fluorescence): 89.3 µM
COc1ccc2c(Oc3ccc4c(C(=O)Nc5ccccc5N)cccc4c3)ccnc2c1 — IC50 (AURKC; enzyme activity; inhibitor): > 0.5 µM
O=C(Oc1nsnc1N1CCC(Cc2ccccc2)CC1)N1CCCCC1 — IC50 (FAAH; enzyme activity; inhibitor; cell membranes): 0.324 µM
O=C(O)c1ccnc2c(O)cccc12 — IC50 (Gamma-butyrobetaine dioxygenase (BBOX1, Homo sapiens, UniProt O75936); enzyme activity; inhibitor): 111 µM
CSCC[C@H](NC(=O)[C@H](Cc1c[nH]c2ccccc12)NC(=O)CNC(=O)[C@H](Cc1ccc(O)cc1)NC(=O)[C@H](C)NC(=O)[C@@H](CCC(=O)O)NC(=O)CN1CCN(CC(=O)O)CCN(CC(=O)O)CCN(CC(=O)O)CC1)C(=O)N[C@@H](CC(=O)O)C(=O)N[C@@H](Cc1cccc2ccccc12)C(N)=O — IC50 (Gastrin/cholecystokinin type B receptor (CCKBR, Homo sapiens, UniProt P32239); ligand displacement; radioligand): 0.00351 µM
Cc1cnc(-c2ccc(-c3ccc(NC(=O)Nc4c(F)cc(F)cc4F)cc3F)c3c2C(=O)NC3)[nH]1 — IC50 (AURKC; enzyme activity; inhibitor): 0.003 µM
C/C(=N/N=c1/scc(-c2ccc(Cl)cc2)n1-c1ccc(F)cc1)c1ccc2c(c1)OCCO2 — IC50 (Aldo-keto reductase family 1 member B1; enzyme activity; inhibitor; absorbance): 9.63 µM
CC(Cc1ccc(C(C)(C)C)cc1)C(NN)c1nnnn1Cc1ccc2c(c1)OCO2 (stereo not drawn) — IC50 (EAPA; enzyme activity; inhibitor; fluorescence): 18 µM
c1cncc(-c2cccc(Nc3nccc(NC4CCCCC4)n3)c2)c1 — IC50 (FLT3; enzyme activity; inhibitor): 0.032 µM
Cc1ccc(NC(=O)c2ccc(C)c(C(F)(F)F)c2)cc1C#Cc1nn(C2CCC(O)CC2)c2ncnc(N)c12 (stereo not drawn) — IC50 (TYRO3; enzyme activity; inhibitor; radiometric): 0.351 µM
CC(C)Nc1ccnc(Nc2cccc(-c3nccs3)c2)n1 — IC50 (FLT3; enzyme activity; inhibitor): 0.475 µM
C/C(=N/N=c1/scc(-c2ccc(Br)cc2)n1-c1c(C)cccc1C)c1ccc2c(c1)OCCO2 — IC50 (Aldo-keto reductase family 1 member B1; enzyme activity; inhibitor; absorbance): 3.14 µM
c1ccc(-c2cccc(Nc3nccc(NC4CCCCC4)n3)c2)cc1 — IC50 (FLT3; enzyme activity; inhibitor): > 12 µM
COc1cc(OC)c(C(=O)CCCCN2CCC3(CC2)NC(=O)NC3=O)cc1NS(=O)(=O)c1ccc(C(F)(F)F)cc1 — IC50 (HTR2C; ligand displacement; radioligand): 0.003 µM
O=[N+]([O-])c1ccc(-c2nc3ccccc3n2Cc2ccccc2)cc1 — IC50 (DHFR; enzyme activity; inhibitor): 12.3 µM
CC(=N/N=c1\scc(-c2ccc(Br)cc2)n1-c1ccccc1C)C12CC3CC(CC(C3)C1)C2 — IC50 (Aldo-keto reductase family 1 member B1; enzyme activity; inhibitor; absorbance): 10.2 µM
CC1=C(/C=C/C(C)=C/C=C/C(C)=C/C(=O)O)C(C)(C)CCC1 — IC50 (Prothrombin (F2, Bos taurus, UniProt P00735); enzyme activity; inhibitor; fluorescence): 223 µM
O=C(Oc1nsnc1N1CCC2CCCCC2C1)N1CCCCC1 (stereo not drawn) — IC50 (FAAH; enzyme activity; inhibitor; cell membranes): 0.031 µM
O=C1NCCc2[nH]c(-c3cccnc3)cc21 — IC50 (Casein kinase I isoform delta (CSNK1D, Homo sapiens, UniProt P48730); enzyme activity; inhibitor): > 100 µM
c1ccc(-c2ccccc2Nc2nccc(NC3CCCCC3)n2)cc1 — IC50 (FLT3; enzyme activity; inhibitor): > 13 µM
O=C(Oc1nsnc1N1CCc2ccccc2C1)N1CCCCC1 — IC50 (FAAH; enzyme activity; inhibitor; cell membranes): 0.017 µM
FC(F)(F)C1(Nc2ccnc(Nc3cccc(-c4cccnc4)c3)n2)CC1 — IC50 (FLT3; enzyme activity; inhibitor): < 0.006 µM
O=C(O)c1ccc2nc(-c3ccc(OCc4ccccc4COc4ccc(-c5nc6ccc(C(=O)O)cc6[nH]5)cc4)cc3)[nH]c2c1 — IC50 (DHFR; enzyme activity; inhibitor): > 250 µM
Cc1ccc(C(=O)Nc2ccc(Oc3cc4cnn(C)c4cc3-c3cn[nH]c3)c(F)c2)c(=O)n1-c1ccc(F)cc1 — IC50 (Tyrosine-protein kinase receptor Tie-1 (TIE1, Homo sapiens, UniProt P35590); enzyme activity in cells; inhibitor): > 1 µM
Cc1ccc2nc(-c3ccc([N+](=O)[O-])cc3)n(Cc3ccccc3)c2c1 — IC50 (DHFR; enzyme activity; inhibitor): 6.78 µM
O=C(Nc1ccc(Cl)cc1)N1CCC(n2c(=O)[nH]c3c(Br)cccc32)CC1 — IC50 (Formamidopyrimidine-DNA glycosylase (Escherichia coli, UniProt P05523); enzyme activity; inhibitor): > 100 µM
CNc1ccnc(Nc2cccc(-c3cccnc3)c2)n1 — IC50 (FLT3; enzyme activity; inhibitor): 0.204 µM
CC(C)(C)n1nc(-c2ccc3nc(OC4CC4)ccc3c2)c(C(N)=O)c1N — IC50 (CAMK2A; cell-free assay; inhibitor): > 10 µM
